# According to the EternaBench riboswitch data:
# Tested on: MS2 coat protein
# Test: apparent Kd, MS2 coat protein; higher = weaker binding; RNA-MaP array; FMN 200 µM where present
# Outline: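 Binding was read on Illumina sequencing-chip clusters where stalled E. coli RNA polymerase had transcribed each design. A titration of SNAP-549-labelled MS2 coat protein began at 0.7 or 1.5 nM and doubled to 3 µM, once without ligand and once with constant ligand, in 100 mM Tris-HCl pH 7.5, 80 mM KCl, 4 mM MgCl2, BSA, DTT, yeast tRNA and Tween-20. The apparent Kd is the median of filtered per-cluster binding-curve fits, based on green signal normalised to red-channel RNA signal and control-cluster median Fmax.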
# [1] = designed as: OFF switch for flavin mononucleotide, no ligand
# [2] = ligand present: flavin mononucleotide, designed as: OFF switch for flavin mononucleotide
# [3] = designed as: ON switch for flavin mononucleotide, no ligand
# [4] = ligand present: flavin mononucleotide, designed as: ON switch for flavin mononucleotide
Sequence,apparent Kd [1] [µM],apparent Kd [2] [µM],apparent Kd [3] [µM],apparent Kd [4] [µM]
GUCAGCUCGUGAGGAUAUACAACACUGCCUCGGCAGUGUAUUAAGAUCACAUGAGGAUCACCCAUGUAGAAGGCACGAGCUGAU,0.0134,0.214,,
CAGUACUGAGGAUAUACAUGAGGAUCACCCAUGUGUUCCAGCGAGGAAACUAGCAAAAGUAGAAGGCAGUACUG,0.0204,0.278,,
UGAUCUUUUGUUAGGAUAUGCUGGGUUUUUUCUCAGCAGAAGGGACAUGAGGAUCACCCAUGUUCUCUCUUUUU,0.00949,0.0116,,
GGAUGACAAAGUCAUCCUAUUCGAACAUGAGGAUCACCCAUGUAGGAUAUGCUACAGAAACUGUAGCAGAAGGACAUGUGCUUU,0.0341,0.151,,
AUGAGAAAAGCAGGAUAUCUAUUGGCUCAGAAACAUGAGGAUCACCCAUGUAGAGAAGGGCUAAGACCGACUCUUCGGAGUUGA,0.00568,0.00651,,
GCUAGUAUUGCAGGAUAUUGUGUUUAAUUAUGGCAAGAAGGGCAUUACAUGAGGAUCACCCAUGUUUUCCUUAGUCAUACUAGC,0.00557,0.00663,,
GCCGGUUAAGUCAGGAUAUACCUAUGGAUACAUAGGUAGAAGGGACAUGAGGAUCACCCAUGUUCCUCAUCGGC,0.0161,0.0489,,
AAUAUGAGCUGGAAUAAACCUAAAACAUGAGGAUCACCCAUGUAGGAUAUCAGCACGAUAAGUGCUGAGAAGGACAACCAGCUC,0.0144,0.0139,,
UAGUAGAUCCGAGGAUAUACAAUCCGGAAACGGUACAUGAGGAUCACCCAUGUAGAAGGCGGAUCUACAGGUACUAAAGUACCA,0.00568,0.00782,,
CCGUUGGGCUAGAAGGCUCCGGGAGAGCCGCGGAGAGGAUAUAGCACAUGAGGAUCACCCAUGUGGUAUGACCUUAUGUAAUCA,0.0337,0.0629,,
AAUUUACAGCUAGGAUAUACAUGAGGAUCACCCAUGUAACGAUCGGAUCUUAUGAUCGUGUCCGUGUAGAAGGAGCAAAUAAGA,0.00697,0.0074,,
GCUCUAUGCUAGAAGGCGUGAAACAUGAGGAUCACCCAUGUCAGAGAUAUGAGGAUAUGGCAUAGAGCAAAAGACGGAAACGUC,,,0.0187,0.00525
AAAACGUCAGGAUAUCCAAUAUAUGACAUGAGGAUCACCCAUGUUUCCACUCGUACCUCCGGAGAAGGGACAAAUA,0.0415,0.034,,
CCUGCACAUGAGGAUCACCCAUGUUAGGAUAUCUCGCCGCCUAAACGAAUGGUGGCCCAGAGAAGGAACAGGGC,0.0286,0.0413,,
ACUGUUGAGUAGAAGGUACGAUAUUAGUUAUAGUAAGGAUAUACUAACAUGAGGAUCACCCAUGUAUAAAUGGAUAAAUAUUCU,,,0.00991,0.0115
GAGUGGAUGAGACCGCGGGCGACAUGAGGAUCACCCAUGUUGCAGGAUAUCAGUGCGUCGGCGCCUGAGAAGGGCGACAAUCAU,0.00656,0.00711,,
UUUCAGCUCACAUGAGGAUCACCCAUGUCCGUUCGCCCGGACAGAAGGCACCCAUAACAAUGCGGUGAGGAUAUGUCAGCAAGG,,,0.141,0.014
CCAUACCGAGGAUAUACAUGAGGAUCACCCAUGUCAAAACCACGUGUACGGCGGUCUUGUAGAAGGCGGAAAUA,0.011,0.016,,
ACAUUAGUACCACAUGUAUUACAUGAGGAUCACCCAUGUAACUAGGAUAUGUAUUAGAAUUUACAACAGAAGGAGUUAAUAUGU,0.0098,0.0119,,
UAUUAACACGAAGGAUAUGGUUACAUGAGGAUCACCCAUGUAUGUAUAUUGAUCCAGAUUUUUGACCAGAAGGUCGUGAGUAAA,0.108,0.285,,
AUAUAUGCUAACAUGAGGAUCACCCAUGUGUUAUACUUAAUAUAGGAUAUGUUUAUACUUUUUGGGCAGAAGGAUGGCAUAUAU,,,0.0261,0.0218
UUUUGGCAUGUAGGAUAUGGGUCCGAUUAGGAUUUAGAAGGACAUGAGGAUCACCCAUGUGCAUUUAAUUGGUCAUUACCUUUU,0.0849,0.115,,
UAUUAUCACGAAGGAUAUGCUUACAUGAGGAUCACCCAUGUAUGUAUAUUGAUCCAGCGUAUUGAGCAGAAGGUCGUGAGUAAA,0.0218,0.0758,,
